Laboratory results as given in ChEMBL document CHEMBL5724801, “EUbOPEN Chemogenomics Library - Multiplex” (2024).
Where “and” joins values, the source holds several entries; their conditions need not be identical. Identical values can stand only once.

System: U2OS
Test: Multiplex assay against U2OS
Format: toxicity, cell-based
Conditions: human
How it was run: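 At seeding, live cells were stained with Hoechst33342, BioTracker Green Microtubule Cytoskeleton Dye, MitoTracker Red and Annexin V Alexa Fluor 680. After compound addition they were imaged on a CQ1 microscope at 37°C and 5% CO2, and CellPathfinder machine-learning gating sorted them into Hoechst high-intensity objects or normal cells, with normal cells further split into healthy, pyknosed or fragmented nuclei and pyknosed cells into mitotic or apoptotic. Tubulin, mitochondrial-mass and membrane-permeability phenotypes are given as per cents of cells with healthy nuclei.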

[1] = 12 h, 1 µM, compound concentration 1 uM
[2] = 12 h, 10 µM, compound concentration 10 uM
[3] = 24 h, 1 µM, compound concentration 1 uM
[4] = 24 h, 10 µM, compound concentration 10 uM
[5] = 48 h, 1 µM, compound concentration 1 uM
[6] = 48 h, 10 µM, compound concentration 10 uM

Question: With `CC(C)C[C@H](NC(=O)c1cc2ccccc2s1)C(=O)N1CCN(C(=O)[C@H](CO)NS(=O)(=O)c2ccc(Cl)cc2Cl)CC1` as the compound, how does the “Population Apoptotic (%)” value [1] read?
Answer: 71.76% and 81.82%

Question: What about the “Population Fragmented Nuclei (%)” value [1] of the same compound?
Answer: 5.1% and 6.74%

Question: What about the “Population Healthy Nuclei (%)” value [1] of the same compound?
Answer: 61.48% and 56.18%

Question: And the “Population Hoechst High Intensity Objects (%)” value [1]?
Answer: 0%

Question: And the “Population Membrane Permeable-Phenotype (%)” value [1]?
Answer: 5.39% and 4%

Question: What about the “Population Mitotic Cells (%)” value [1] of the same compound?
Answer: 28.24% and 18.18%

Question: What about the “Population Normal (%)” value [1] of the same compound?
Answer: 100%

Question: And the “Population Pyknosed Nuclei (%)” value [1]?
Answer: 33.42% and 37.08%

Question: And the “Population Tubulin-Different-Phenotype (%)” value [1]?
Answer: 4.56% and 4%

Question: And the “Population Apoptotic (%)” value [2]?
Answer: 55.1% and 50.79%

Question: And the “Population Fragmented Nuclei (%)” value [2]?
Answer: 2% and 2.9%

Question: What about the “Population Healthy Nuclei (%)” value [2] of the same compound?
Answer: 65.33% and 51.45%

Question: And the “Population Hoechst High Intensity Objects (%)” value [2]?
Answer: 0%

Question: And the “Population Membrane Permeable-Phenotype (%)” value [2]?
Answer: 69.39% and 39.44%

Question: And the “Population Mitochondria Different-Phenotype (%)” value [2]?
Answer: 30.61% and 87.32%

Question: What about the “Population Mitotic Cells (%)” value [2] of the same compound?
Answer: 44.9% and 49.21%

Question: And the “Population Normal (%)” value [2]?
Answer: 100%

Question: What about the “Population Pyknosed Nuclei (%)” value [2] of the same compound?
Answer: 32.67% and 45.65%

Question: And the “Population Tubulin-Different-Phenotype (%)” value [2]?
Answer: 98.47% and 95.77%

Question: And the “Total Cell Count” value [2]?
Answer: 300 and 138

Question: And the “Population Apoptotic (%)” value [3]?
Answer: 71.76% and 90.91%

Question: And the “Population Fragmented Nuclei (%)” value [3]?
Answer: 4.78% and 1.14%

Question: What about the “Population Healthy Nuclei (%)” value [3] of the same compound?
Answer: 65.38% and 61.36%

Question: And the “Population Hoechst High Intensity Objects (%)” value [3]?
Answer: 0%

Question: What about the “Population Membrane Permeable-Phenotype (%)” value [3] of the same compound?
Answer: 4.18% and 5.56%

Question: What about the “Population Normal (%)” value [3] of the same compound?
Answer: 100%

Question: What about the “Population Pyknosed Nuclei (%)” value [3] of the same compound?
Answer: 29.84% and 37.5%

Question: What about the “Population Tubulin-Different-Phenotype (%)” value [3] of the same compound?
Answer: 4.88% and 3.7%

Question: And the “Population Apoptotic (%)” value [4]?
Answer: 65.59% and 62.96%

Question: And the “Population Fragmented Nuclei (%)” value [4]?
Answer: 2.48% and 4.41%

Question: What about the “Population Healthy Nuclei (%)” value [4] of the same compound?
Answer: 64.54% and 55.88%

Question: What about the “Population Hoechst High Intensity Objects (%)” value [4] of the same compound?
Answer: 0%

Question: And the “Population Membrane Permeable-Phenotype (%)” value [4]?
Answer: 34.07% and 32.89%

Question: What about the “Population Mitochondria Different-Phenotype (%)” value [4] of the same compound?
Answer: 52.75% and 88.16%

Question: And the “Population Mitotic Cells (%)” value [4]?
Answer: 34.41% and 37.04%

Question: What about the “Population Normal (%)” value [4] of the same compound?
Answer: 100%

Question: And the “Population Pyknosed Nuclei (%)” value [4]?
Answer: 32.98% and 39.71%

Question: What about the “Population Tubulin-Different-Phenotype (%)” value [4] of the same compound?
Answer: 95.6% and 81.58%

Question: What about the “Total Cell Count” value [4] of the same compound?
Answer: 282 and 136

Question: And the “Population Apoptotic (%)” value [5]?
Answer: 77.39% and 79.17%

Question: And the “Population Fragmented Nuclei (%)” value [5]?
Answer: 3.97% and 6.03%

Question: What about the “Population Healthy Nuclei (%)” value [5] of the same compound?
Answer: 79.75% and 73.28%

Question: What about the “Population Hoechst High Intensity Objects (%)” value [5] of the same compound?
Answer: 0%

Question: And the “Population Membrane Permeable-Phenotype (%)” value [5]?
Answer: 5.15% and 10.59%

Question: And the “Population Mitotic Cells (%)” value [5]?
Answer: 22.61% and 20.83%

Question: What about the “Population Normal (%)” value [5] of the same compound?
Answer: 100%

Question: What about the “Population Pyknosed Nuclei (%)” value [5] of the same compound?
Answer: 16.29% and 20.69%

Question: What about the “Population Tubulin-Different-Phenotype (%)” value [5] of the same compound?
Answer: 5.51% and 4.71%

Question: And the “Population Apoptotic (%)” value [6]?
Answer: 78.7% and 70%

Question: What about the “Population Fragmented Nuclei (%)” value [6] of the same compound?
Answer: 3.93% and 4.11%

Question: What about the “Population Healthy Nuclei (%)” value [6] of the same compound?
Answer: 63.44% and 54.79%

Question: What about the “Population Hoechst High Intensity Objects (%)” value [6] of the same compound?
Answer: 0%

Question: And the “Population Membrane Permeable-Phenotype (%)” value [6]?
Answer: 29.05% and 32.5%

Question: What about the “Population Mitochondria Different-Phenotype (%)” value [6] of the same compound?
Answer: 43.33% and 62.5%

Question: And the “Population Mitotic Cells (%)” value [6]?
Answer: 21.3% and 30%

Question: And the “Population Normal (%)” value [6]?
Answer: 100%

Question: And the “Population Pyknosed Nuclei (%)” value [6]?
Answer: 32.63% and 41.1%

Question: What about the “Population Tubulin-Different-Phenotype (%)” value [6] of the same compound?
Answer: 92.38% and 80%

Question: And the “Total Cell Count” value [6]?
Answer: 331 and 146
